Results of several laboratories.
Each line is one published result; the experiments were not run side by side.
Target: Mitogen-activated protein kinase kinase kinase kinase 2 (MAP4K2, Homo sapiens, UniProt Q12851)
One construct used (Q12851 1-820): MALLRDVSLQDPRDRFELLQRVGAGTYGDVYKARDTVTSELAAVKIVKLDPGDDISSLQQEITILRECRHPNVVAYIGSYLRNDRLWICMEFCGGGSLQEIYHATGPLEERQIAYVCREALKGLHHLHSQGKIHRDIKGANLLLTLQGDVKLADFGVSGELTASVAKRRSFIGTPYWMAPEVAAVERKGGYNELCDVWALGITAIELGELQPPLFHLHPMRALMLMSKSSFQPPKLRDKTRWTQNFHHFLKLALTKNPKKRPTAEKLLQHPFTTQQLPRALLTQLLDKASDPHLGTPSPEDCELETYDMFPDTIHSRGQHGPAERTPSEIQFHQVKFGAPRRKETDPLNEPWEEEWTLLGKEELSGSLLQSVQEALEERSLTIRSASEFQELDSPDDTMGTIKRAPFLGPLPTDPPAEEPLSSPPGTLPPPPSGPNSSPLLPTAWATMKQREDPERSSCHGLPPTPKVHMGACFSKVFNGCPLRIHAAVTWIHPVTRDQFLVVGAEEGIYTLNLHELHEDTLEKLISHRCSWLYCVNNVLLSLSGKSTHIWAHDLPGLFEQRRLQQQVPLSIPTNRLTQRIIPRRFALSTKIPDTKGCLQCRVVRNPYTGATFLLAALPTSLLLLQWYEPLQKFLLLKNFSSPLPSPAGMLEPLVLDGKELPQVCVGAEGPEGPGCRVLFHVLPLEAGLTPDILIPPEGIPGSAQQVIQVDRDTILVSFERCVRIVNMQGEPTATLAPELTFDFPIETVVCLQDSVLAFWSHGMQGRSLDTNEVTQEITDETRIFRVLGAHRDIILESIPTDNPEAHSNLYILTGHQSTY

The remaining binding of `Cc1nc(N2CC[C@@H](O)C2)ncc1-c1cc(C(F)(F)F)cc2[nH]ncc12` is reported as 76% (binding; competition with immobilised ligand; 1 µM).
With `N#CCCc1ccc2c(c1)-c1[nH]c3ccc([N+](=O)[O-])cc3c1CC(=O)N2` the remaining signal was 14% (cell-free assay; 0.5 µM).
With `COc1ccc2c(O[C@@H]3C[C@H]4C(=O)N[C@]5(C(=O)O)CC5/C=C\CCCCC[C@H](NC(=O)OC5CCCC5)C(=O)N4C3)cc(-c3csc(NC(=O)C(C)C)n3)nc2c1C` (some centres unmarked) the remaining binding was 100% (cell-free assay; competition with immobilised ligand; 1 µM).
For `FC(F)(F)Oc1cccc(-c2cnc3ccc(-c4ccncc4)nn23)c1`, the activity vs control was 37% (enzyme activity; inhibitor; radiometric; 1 µM).
`c1ccc(N2CCN(Cc3nc4ccccc4[nH]3)CC2)nc1` has a remaining binding of 100% (binding; competition with immobilised ligand; 1 µM).
The remaining signal of `Nc1ncnc2occ(-c3ccc(NC(=O)Nc4cc(C(F)(F)F)ccc4F)cc3)c12` is reported as 0% (cell-free assay; inhibitor; 20 µM).
The inhibition of `Cc1ccc(Nc2nccc(N(C)c3ccc4c(C)n(C)nc4c3)n2)cc1S(N)(=O)=O` is reported as 16% (enzyme activity; inhibitor; 0.3 µM).
For `Cc1cc(NC(=O)c2cccc(S(F)(F)(F)(F)F)c2)cc(-n2ccn3nc(-c4cccnc4)cc23)c1`, the remaining binding was 100% (cell-free assay; competition with immobilised ligand; 1 µM).
The remaining activity of `CC(C)(C)c1nc(-c2cccc(NS(=O)(=O)c3c(F)cccc3F)c2F)c(-c2ccnc(N)n2)s1` is reported as 115% (enzyme activity; inhibitor; radiometric; 1 µM).
With `FC(F)c1nc2ccccc2n1-c1nc(N2CCOCC2)nc(N2CCOCC2)n1` the remaining activity was 104% (enzyme activity; inhibitor; 10 µM).
`O=C(Nc1cnn(-c2csc(C(=O)NC3COC3)c2)c1)Nc1c(F)cccc1Cl` gave a remaining activity of 95.3% (enzyme activity; inhibitor; 5 µM).
With `CNC(=O)c1cc(Oc2ccc(NC(=O)Nc3ccc(Cl)c(C(F)(F)F)c3)cc2)ccn1` the inhibition was 46% (enzyme activity; inhibitor; 10 µM).
The remaining signal of `O=C1Nc2ccc(Cl)cc2C1=Cc1cc(Cl)c(O)c(Cl)c1` is reported as 62.6% (cell-free assay; 0.5 µM).
The remaining binding of `CCc1ccccc1C(=O)Nc1n[nH]c2c(C)c(F)c(C3C(C#N)=C(C)N(C)C(C)=C3C#N)cc12` is reported as 100% (cell-free assay; competition with immobilised ligand; 1 µM).
With `Cc1cc(NC(=O)c2cccc3cc(-c4cccc5[nH]nc(N)c45)ccc23)ccc1F` the activity vs control was 88% (enzyme activity; inhibitor; 0.1 µM).
With `CN1CC(Oc2cnc(C#N)cc2-c2ccn3nc(NC(=O)C4CC4)cc3c2)C1` the inhibition was 2% (enzyme activity; inhibitor; 1 µM).
`CSc1cccnc1N1CCN(Cc2nc3ccccc3[nH]2)CC1` has a remaining binding of 100% (cell-free assay; competition with immobilised ligand; 1 µM).
`CC/C(=N\NC(=O)NCc1cccc(O)c1)c1ccc(O)c(C)c1O` has an inhibition of 1.4% (enzyme activity; inhibitor; 0.1 µM).
`CCCOc1ccc(OC)c(F)c1C(=O)c1ccc(C(=O)N[C@@H]2CNC[C@H]2NC(=O)c2ccc3[nH]ncc3c2)cc1` gave a remaining activity of 61% (enzyme activity; inhibitor; 10 µM).
`COc1cc(Cl)c(C(=O)N[C@@H](CN[C@H]2CC[C@@H](N)CC2)Cc2ccc(C#N)cc2)cc1-c1ccc(CN[C@H](C)c2ccc(C)cc2)o1` has a remaining activity of 94% (enzyme activity; inhibitor; 1 µM).
With `O=c1nc(-c2ccccn2)sc2ccccc12` the remaining binding was 100% (binding; competition with immobilised ligand; 1 µM).
`CCN(CC)CCNC(=O)c1c(C)[nH]c(/C=C2\C(=O)Nc3ccc(F)cc32)c1C` gave an inhibition of 92% (enzyme activity; inhibitor; 10 µM).
`COc1cc(Nc2cnc(C#N)c(O[C@H](C)CN(C)C)n2)ncc1-c1cnn(C)c1` has a remaining activity of 102% (enzyme activity; inhibitor; radiometric; 1 µM).
`COc1cc2ncnc(Nc3ccc(Oc4ccccc4)c(C)c3C)c2cc1OC` gave an inhibition of 0% (enzyme activity; inhibitor; 1 µM).
With `C[C@@H](c1cccc(C#N)c1)n1cc(Cl)cc(C(N)=O)c1=N` the remaining binding was 90% (cell-free assay; competition with immobilised ligand; 1 µM).
For `COc1cc(/C=C/C(=O)CC(=O)/C=C/c2ccc(O)c(OC)c2)ccc1O`, the activity vs control was 103% (enzyme activity; inhibitor; 1 µM).
